Assay [1] addresses smTas1R2:S67I/E142D+smTas1R3 (Saimiri sciureus, UniProt A3QP08, E142D/S67I). The assay can be described thus: Ca2+ mobilization, mutated squirrel monkey receptor. It is filed as cell-based, squirrel monkey (Saimiri sciureus). Particulars: for response in dose-response experiment: versus smTas1R2+smTas1R3; for Bottom (B) of sigmoid dose-response fit / Top (T) of sigmoid dose-response fit: ΔF/F normalized to maximum response of hTas1R2/hTas1R3 to neotame.

The next assay deals with hTas1R2:I67S+hTas1R3 (Homo sapiens, UniProt Q8TE23, I67S). The assay can be described thus: Ca2+ mobilization, mutated human receptor. Particulars: aspartame 10mM, neotame 1mM, sucralose 2 mM; compared with hTas1R2/hTas1R3. Format: cell-based. Put shortly: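 HEK293E cells grown at 37°C in Opti-MEM with 5% FBS and seeded at 50,000/well. Cells co-lipofected with Tas1R plasmids and Gα16-gust44 (0.06 μg each per well); medium changed at 20 h, assayed 24 h later. Cells loaded 1 h with Fluo-4 AM in HEPES-buffered HBSS. Tastant added at 30 s; fluorescence (ex 488/em 525 nm) read every 2 s for 150 s more. ΔF/F normalised to human receptor maximal sucralose response; mean ± SEM, three independent experiments.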
Sequence of hTas1R2:I67S+hTas1R3 (Q8TE23 20-839 I67S, one chain of several): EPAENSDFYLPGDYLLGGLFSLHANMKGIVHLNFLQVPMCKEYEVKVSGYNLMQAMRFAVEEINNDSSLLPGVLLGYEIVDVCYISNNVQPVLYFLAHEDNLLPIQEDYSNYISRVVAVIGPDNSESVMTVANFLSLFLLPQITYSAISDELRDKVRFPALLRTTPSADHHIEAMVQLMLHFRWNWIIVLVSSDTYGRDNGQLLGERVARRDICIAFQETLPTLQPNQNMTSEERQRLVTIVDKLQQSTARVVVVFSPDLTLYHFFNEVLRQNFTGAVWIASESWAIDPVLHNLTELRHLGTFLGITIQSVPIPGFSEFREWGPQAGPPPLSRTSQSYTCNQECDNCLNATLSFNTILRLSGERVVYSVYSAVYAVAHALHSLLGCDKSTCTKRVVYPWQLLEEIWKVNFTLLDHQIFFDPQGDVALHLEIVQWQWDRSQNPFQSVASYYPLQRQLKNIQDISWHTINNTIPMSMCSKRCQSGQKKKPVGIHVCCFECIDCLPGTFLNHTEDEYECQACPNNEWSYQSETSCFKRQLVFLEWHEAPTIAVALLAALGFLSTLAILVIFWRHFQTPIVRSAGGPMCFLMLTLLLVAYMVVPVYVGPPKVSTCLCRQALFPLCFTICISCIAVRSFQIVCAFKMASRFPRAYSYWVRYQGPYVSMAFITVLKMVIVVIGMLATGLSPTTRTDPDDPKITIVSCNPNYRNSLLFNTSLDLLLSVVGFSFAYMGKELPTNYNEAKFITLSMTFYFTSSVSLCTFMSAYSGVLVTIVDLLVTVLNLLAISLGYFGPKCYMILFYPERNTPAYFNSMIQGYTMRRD
In general terms: Calcium flux is commonly read through the fluorescence of an indicator in the cells.

Assay [2] addresses T1, hTas1R2:S40T/D142E+hTas1R3 (Homo sapiens, UniProt Q8TE23, D142E/S40T).
T1 sequence (Q8TE23 20-839 S40T/D142E): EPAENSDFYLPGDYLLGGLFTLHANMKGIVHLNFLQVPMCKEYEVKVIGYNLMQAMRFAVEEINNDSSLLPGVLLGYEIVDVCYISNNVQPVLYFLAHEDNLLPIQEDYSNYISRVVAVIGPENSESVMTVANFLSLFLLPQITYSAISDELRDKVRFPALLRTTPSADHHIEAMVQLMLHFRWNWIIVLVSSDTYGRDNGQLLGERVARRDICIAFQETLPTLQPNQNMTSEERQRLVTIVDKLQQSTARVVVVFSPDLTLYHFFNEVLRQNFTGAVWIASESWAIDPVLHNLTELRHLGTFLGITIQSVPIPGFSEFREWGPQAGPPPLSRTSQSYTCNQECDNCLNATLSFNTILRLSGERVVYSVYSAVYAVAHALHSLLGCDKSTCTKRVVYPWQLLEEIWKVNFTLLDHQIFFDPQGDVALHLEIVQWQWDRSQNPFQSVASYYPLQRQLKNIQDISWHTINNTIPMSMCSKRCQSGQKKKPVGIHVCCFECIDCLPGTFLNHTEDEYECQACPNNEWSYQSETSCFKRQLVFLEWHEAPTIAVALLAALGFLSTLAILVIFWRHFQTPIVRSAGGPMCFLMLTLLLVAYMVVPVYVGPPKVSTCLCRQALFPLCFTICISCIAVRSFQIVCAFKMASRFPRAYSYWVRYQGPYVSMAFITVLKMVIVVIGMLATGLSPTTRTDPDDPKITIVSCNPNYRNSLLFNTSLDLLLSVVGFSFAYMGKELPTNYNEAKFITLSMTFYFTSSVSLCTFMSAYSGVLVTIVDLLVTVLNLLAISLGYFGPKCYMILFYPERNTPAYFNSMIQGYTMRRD
T1 sequence (Q7RTX0 21-852 partner): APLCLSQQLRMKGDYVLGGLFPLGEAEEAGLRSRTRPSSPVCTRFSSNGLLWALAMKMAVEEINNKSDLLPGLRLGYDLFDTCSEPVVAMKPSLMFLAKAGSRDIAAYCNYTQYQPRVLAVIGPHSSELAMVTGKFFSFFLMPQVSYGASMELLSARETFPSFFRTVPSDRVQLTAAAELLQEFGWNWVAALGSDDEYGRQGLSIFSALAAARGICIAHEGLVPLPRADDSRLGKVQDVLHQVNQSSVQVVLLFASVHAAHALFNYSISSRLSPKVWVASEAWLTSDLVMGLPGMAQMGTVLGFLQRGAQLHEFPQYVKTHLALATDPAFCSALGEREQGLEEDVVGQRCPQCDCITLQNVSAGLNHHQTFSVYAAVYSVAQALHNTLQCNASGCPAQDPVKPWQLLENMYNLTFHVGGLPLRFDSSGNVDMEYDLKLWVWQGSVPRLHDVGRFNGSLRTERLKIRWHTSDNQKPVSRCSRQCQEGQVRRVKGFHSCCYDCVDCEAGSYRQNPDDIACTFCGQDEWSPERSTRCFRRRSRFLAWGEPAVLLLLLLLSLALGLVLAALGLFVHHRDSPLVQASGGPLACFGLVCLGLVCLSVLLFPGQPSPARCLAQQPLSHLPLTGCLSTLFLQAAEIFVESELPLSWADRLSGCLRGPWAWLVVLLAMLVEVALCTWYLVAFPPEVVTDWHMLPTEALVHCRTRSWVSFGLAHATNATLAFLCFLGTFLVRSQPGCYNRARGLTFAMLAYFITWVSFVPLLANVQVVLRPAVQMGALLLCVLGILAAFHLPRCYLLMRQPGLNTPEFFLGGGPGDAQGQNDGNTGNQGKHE
Kind of assay: Ca2+ mobilization, mutated human receptor. Format: cell-based. Particulars: for calcium response to sweetener: aspartame 10mM, neotame 1mM, sucralose 2 mM, compared with hTas1R2/hTas1R3; for response in dose-response experiment: versus hTas1R2+hTas1R3.

The target of assay [3] is smTas1R2:T40S/L66V/S67I/E142D+smTas1R3 (Saimiri sciureus, UniProt A3QP08, E142D/L66V/S67I/T40S). Kind of assay: Ca2+ mobilization, mutated squirrel monkey receptor. The note with it: aspartame 10mM, neotame 1mM, sucralose 2 mM; compared with smTas1R2/smTas1R3. Format: cell-based, squirrel monkey (Saimiri sciureus).
Sequence of smTas1R2:T40S/L66V/S67I/E142D+smTas1R3 (A3QP08 20-834 T40S/L66V/S67I/E142D): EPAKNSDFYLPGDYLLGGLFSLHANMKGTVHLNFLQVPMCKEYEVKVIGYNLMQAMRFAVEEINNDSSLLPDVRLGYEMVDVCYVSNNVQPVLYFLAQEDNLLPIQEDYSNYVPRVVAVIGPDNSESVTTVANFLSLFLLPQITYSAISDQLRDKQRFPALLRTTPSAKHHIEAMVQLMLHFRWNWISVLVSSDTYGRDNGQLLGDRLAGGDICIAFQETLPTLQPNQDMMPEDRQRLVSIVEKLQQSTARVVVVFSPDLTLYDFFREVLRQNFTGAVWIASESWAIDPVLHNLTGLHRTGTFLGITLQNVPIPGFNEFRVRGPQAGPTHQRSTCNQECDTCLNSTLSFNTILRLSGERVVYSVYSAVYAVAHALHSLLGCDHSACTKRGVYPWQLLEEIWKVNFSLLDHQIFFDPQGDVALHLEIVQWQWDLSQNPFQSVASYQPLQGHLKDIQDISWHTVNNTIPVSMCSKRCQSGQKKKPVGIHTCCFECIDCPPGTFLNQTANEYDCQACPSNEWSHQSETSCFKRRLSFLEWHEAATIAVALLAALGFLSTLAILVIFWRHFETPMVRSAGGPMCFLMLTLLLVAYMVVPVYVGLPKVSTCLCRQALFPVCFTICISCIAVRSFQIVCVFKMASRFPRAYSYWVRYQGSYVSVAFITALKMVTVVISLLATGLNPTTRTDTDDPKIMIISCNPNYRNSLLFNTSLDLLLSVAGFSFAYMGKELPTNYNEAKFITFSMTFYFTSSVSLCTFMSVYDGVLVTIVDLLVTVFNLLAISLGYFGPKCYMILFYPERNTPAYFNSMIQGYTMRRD
The mark [4] stands for this setting: HEK293E cells with Gα16-gust44, dose-response, calcium mobilization.
[5] abbreviates: ΔF/F normalized to maximum response of hTas1R2/hTas1R3 to neotame.

“Also recorded” adds a separate entry of the source. Where two headings read alike, the source gives them in different places. Peptide text beside a SMILES is read from it.

Sequence of smTas1R2:S67I/E142D+smTas1R3 (A3QP08 20-834 S67I/E142D): as the sequence (A3QP08 20-834 T40S/L66V/S67I/E142D) above, with S21T, V47L counted along it

For `COC(=O)[C@H](Cc1ccccc1)NC(=O)[C@@H](N)CC(=O)O` [aspartame, L-α-aspartly-L-phenylalanine methyl ester] (H-Asp-Phe-OMe), a half-maximal effect in assay [1] (EC50) was put at 5600 µM. Besides, the entries for the “response in dose-response experiment” value in assay [1] (dose-response) and in assay [2] (dose-response) were “good response” and “no responses”, respectively. Moreover, the “Bottom (B) of sigmoid dose-response fit” value in assay [1] is recorded as −0.6682. Moreover, the “Top (T) of sigmoid dose-response fit” value in assay [1] came to 26.17. The “calcium response to sweetener” value is recorded as “mild phenotype” on hTas1R2:I67S+hTas1R3, “abolished” in assay [2] and “significant responses” in assay [3].

`COC(=O)[C@H](Cc1ccccc1)NC(=O)[C@H](CC(=O)O)NCCC(C)(C)C` [neotame]: the half-maximal effective concentration (EC50) (usually the concentration that produces a half-maximal response) in assay [1] (setting [4]) worked out at 1000 µM; in assay [2] (setting [4]) it was 1400 µM. The “response in dose-response experiment” value in assay [1] (dose-response) is “good responses”; in assay [2] (dose-response), “weaker responses”. Also, the results for the “Bottom (B) of sigmoid dose-response fit” value in assay [1] and in assay [2] (setting [5]) were −5.754 and 1.387, respectively. In addition, the results for the “Top (T) of sigmoid dose-response fit” value in assay [1] and in assay [2] (setting [5]) were 56.59 and 61.12, respectively. Further, the figures for the “calcium response to sweetener” value (at hTas1R2:I67S+hTas1R3; in assay [2]; in assay [3]) were “slightly reduced response”, “significantly reduced; also recorded: reduced the response to neotame by half” and “significant responses”, respectively.

(Values after publication PMC3149845 (The Journal of neuroscience : the official journal of the …, 2011).)
